The inhibition is the drop in the measured response relative to a control, in per cent. As a reminder, the Ki is the dissociation constant of the complex between target and ligand, obtained from inhibition or displacement. Read a high Ki as a looser hold on the target.

Two compounds from ChEMBL document CHEMBL1250539, “OGA inhibition by GlcNAc-selenazoline” (Bioorg Med Chem, 2010) can be followed below.

In experiment [1] the target is T1, Beta-hexosaminidase subunit beta (Homo sapiens) (UniProt P07686).
T1 sequence (whole entry): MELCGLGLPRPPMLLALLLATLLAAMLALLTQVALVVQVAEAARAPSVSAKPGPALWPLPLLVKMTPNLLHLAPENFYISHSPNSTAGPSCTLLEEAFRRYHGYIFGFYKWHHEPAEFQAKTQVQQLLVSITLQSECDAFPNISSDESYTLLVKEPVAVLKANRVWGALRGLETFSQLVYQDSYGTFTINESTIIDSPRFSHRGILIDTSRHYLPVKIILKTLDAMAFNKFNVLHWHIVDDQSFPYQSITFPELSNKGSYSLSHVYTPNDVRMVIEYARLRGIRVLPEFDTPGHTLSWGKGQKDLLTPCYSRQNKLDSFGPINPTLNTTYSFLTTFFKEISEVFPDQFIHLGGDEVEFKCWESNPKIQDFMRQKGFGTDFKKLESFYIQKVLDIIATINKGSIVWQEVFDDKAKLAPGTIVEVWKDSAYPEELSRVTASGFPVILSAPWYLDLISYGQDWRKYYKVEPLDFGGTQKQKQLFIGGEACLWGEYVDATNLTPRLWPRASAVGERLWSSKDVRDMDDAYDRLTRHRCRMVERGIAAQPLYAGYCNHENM
Nature of the experiment: Inhibition of human placental lysosomal hexosaminidase B at 5 uM.

Experiment [2] is described as follows: Competitive inhibition of Streptomyces plicatus hexosaminidase.
The test system of experiment [3] is HT-29. Nature of the experiment: Induction of hyper-O-GlcNAc-ylation in human HT-29 cells assessed as increase of O-GlcNAc level at 40 uM after 48 hrs Western blotting. In kind it is functional, cell-based. Put shortly: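 HT-29 cells seeded at 1.0 × 10^5 per well in McCoy's 5a + 10% FBS, with or without 40 μM inhibitor, 37 °C for 2 days. Lysed in Tris pH 8.0/DTT/Triton X-100 with protease inhibitors and sonicated. 20 μg protein per lane run on 10% SDS gel and blotted. Probed with anti-O-GlcNAc RL2 (1:1000) and IR-dye anti-mouse secondary; infrared imaging.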

In experiment [4] the test system is HeLa. As to the kind of experiment: Induction of hyper-O-GlcNAc-ylation in human HeLa cells assessed as increase of O-GlcNAc level at 40 uM after 48 hrs Western blotting. The class given is functional, cell-based. Put shortly:
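HeLa cells seeded at 1.0 × 10^5 per well in DMEM + 10% FBS, ±40 μM inhibitor, 37 °C, 2 days. Washed in PBS, pelleted and lysed with M-PER reagent. Equal protein (20 μg) separated on 10% gel. Western blot with RL2 anti-O-GlcNAc (1:1000) and IR-dye anti-mouse secondary; infrared imaging.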
A general note: A western blot detects proteins with antibodies after separation by electrophoresis.

The target in experiment [5] is T2, Solute carrier family 2, facilitated glucose transporter member 4 (Mus musculus) (UniProt P14142).
T2 sequence (whole entry): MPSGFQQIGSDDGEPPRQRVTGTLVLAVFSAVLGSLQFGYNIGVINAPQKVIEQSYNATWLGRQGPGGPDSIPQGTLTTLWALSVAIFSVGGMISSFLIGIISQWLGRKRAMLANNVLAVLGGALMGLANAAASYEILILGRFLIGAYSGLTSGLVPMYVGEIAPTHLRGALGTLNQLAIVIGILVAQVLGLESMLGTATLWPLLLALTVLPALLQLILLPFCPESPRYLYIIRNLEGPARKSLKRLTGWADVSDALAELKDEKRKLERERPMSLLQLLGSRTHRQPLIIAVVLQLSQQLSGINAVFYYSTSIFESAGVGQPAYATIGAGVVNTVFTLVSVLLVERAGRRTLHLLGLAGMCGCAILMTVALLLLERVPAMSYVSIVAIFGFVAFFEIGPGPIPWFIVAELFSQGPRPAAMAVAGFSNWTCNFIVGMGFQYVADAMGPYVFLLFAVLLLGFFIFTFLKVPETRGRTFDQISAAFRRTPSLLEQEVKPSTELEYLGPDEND
As to the kind of experiment: Inhibition of insulin-induced GLUT4 translocation into plasma membrane of mouse differentiated 3T3L1 cells at 40 uM after 16 hrs by Western blotting relative to control. The conditions noted are these: 3T3-L1. The essentials:
(§1)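 Differentiated 3T3-L1 adipocytes (day 8) were held 16 h in serum-free DMEM with 4 mM glucose, with or without 40 μM inhibitor. They were re-fed and stimulated with 30 nM insulin for 20 min. Surface GLUT4 was photolabeled with 250 μM Bio-ATB-BMPA at 300 nm. Lysate (600 μg) underwent streptavidin pull-down and anti-GLUT4 immunoblotting, and surface GLUT4 was compared with untreated cells.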

Experiment [6] deals with 3T3-L1. As to the kind of experiment: Effect on GLUT4 level in mouse differentiated 3T3L1 cells. The class given is functional, cell-based. Put shortly: as §1
Experiment [7] addresses T3, Beta-hexosaminidase subunit alpha (Homo sapiens) (UniProt P06865).
T3 sequence (whole entry): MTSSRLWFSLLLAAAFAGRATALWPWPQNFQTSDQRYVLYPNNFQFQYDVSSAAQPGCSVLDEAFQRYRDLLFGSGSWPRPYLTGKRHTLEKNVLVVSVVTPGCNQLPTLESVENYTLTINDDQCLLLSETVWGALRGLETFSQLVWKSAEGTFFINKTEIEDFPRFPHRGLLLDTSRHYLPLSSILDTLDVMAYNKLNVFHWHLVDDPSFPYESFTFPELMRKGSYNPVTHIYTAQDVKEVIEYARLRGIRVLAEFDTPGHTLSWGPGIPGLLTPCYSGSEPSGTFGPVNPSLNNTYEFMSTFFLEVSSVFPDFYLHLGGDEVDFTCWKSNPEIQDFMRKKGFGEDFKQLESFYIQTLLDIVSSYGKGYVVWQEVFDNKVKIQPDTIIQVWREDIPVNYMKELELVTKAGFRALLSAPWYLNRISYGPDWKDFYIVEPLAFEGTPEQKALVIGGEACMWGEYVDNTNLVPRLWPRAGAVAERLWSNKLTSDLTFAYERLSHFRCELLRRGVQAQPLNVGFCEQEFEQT
As to the kind of experiment: Inhibition of human placental lysosomal hexosaminidase A at 5 uM. The essentials:
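Human placental Hex A was incubated with 50 μM fluorescein di(GlcNAc) substrate ± 5 μM inhibitor in 100 mM citrate/phosphate pH 6.5 without GalNAc at 37 °C for 30 min. The reaction was stopped with 0.5 M Na2CO3 and read by fluorescence (ex 485 / em 535 nm). Percent inhibition was taken against activity without inhibitor.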

The target of experiment [8] is RAC-alpha serine/threonine-protein kinase (Mus musculus) (UniProt P31750). Nature of the experiment: Activation of AKT.
In experiment [9] the target is 3-phosphoinositide-dependent protein kinase 1 (Mus musculus) (UniProt Q9Z2A0). Nature of the experiment: Activation of PDK1.
Experiment [10] addresses T4, Protein O-GlcNAcase (Homo sapiens, UniProt O60502).
T4 sequence (O60502 whole entry): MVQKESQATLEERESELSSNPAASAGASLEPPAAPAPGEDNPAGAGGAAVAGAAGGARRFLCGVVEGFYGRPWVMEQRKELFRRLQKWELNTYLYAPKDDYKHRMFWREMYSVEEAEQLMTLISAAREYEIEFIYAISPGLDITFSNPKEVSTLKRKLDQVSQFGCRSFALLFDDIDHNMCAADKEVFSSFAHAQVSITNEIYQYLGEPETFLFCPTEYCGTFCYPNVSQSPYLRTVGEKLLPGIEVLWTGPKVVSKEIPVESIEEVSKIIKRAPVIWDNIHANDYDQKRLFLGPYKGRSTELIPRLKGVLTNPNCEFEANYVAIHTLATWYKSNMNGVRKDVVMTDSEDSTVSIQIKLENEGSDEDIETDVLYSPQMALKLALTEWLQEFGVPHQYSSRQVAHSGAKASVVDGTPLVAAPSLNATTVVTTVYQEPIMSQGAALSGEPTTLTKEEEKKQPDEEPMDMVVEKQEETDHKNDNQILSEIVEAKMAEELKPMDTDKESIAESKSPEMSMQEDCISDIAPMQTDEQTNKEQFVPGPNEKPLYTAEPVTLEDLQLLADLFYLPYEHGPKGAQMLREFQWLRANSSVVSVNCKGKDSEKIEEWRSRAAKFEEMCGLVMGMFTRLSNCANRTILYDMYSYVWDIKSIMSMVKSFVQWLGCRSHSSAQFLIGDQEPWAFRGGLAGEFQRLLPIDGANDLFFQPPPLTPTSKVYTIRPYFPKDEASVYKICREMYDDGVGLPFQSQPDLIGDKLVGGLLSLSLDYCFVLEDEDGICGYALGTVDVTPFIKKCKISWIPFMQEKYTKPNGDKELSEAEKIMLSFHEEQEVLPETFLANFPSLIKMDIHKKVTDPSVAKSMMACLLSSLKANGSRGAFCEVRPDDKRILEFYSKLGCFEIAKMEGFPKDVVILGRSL
Nature of the experiment: Inhibition of human O-GlcNAcase after 5 mins by Lineweaver-Burke plot analysis.

Active and inactive are the calls of the source. The rule behind the calls is not given here.

RAC-alpha serine/threonine-protein kinase (Mus musculus), sequence (P31750 whole entry, looked up): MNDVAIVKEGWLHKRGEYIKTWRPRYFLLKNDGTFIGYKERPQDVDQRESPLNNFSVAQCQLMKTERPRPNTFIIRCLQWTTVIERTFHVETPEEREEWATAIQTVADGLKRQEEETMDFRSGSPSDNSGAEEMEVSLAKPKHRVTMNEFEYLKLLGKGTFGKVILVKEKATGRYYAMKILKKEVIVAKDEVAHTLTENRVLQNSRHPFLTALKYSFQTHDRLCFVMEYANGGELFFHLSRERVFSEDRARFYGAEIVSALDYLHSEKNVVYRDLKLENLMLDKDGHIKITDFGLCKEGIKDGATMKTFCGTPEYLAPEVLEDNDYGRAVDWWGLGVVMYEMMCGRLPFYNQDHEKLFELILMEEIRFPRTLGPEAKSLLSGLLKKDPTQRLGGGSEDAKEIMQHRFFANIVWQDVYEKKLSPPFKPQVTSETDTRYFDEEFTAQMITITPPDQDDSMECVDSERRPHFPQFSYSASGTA
3-phosphoinositide-dependent protein kinase 1 (Mus musculus), sequence (Q9Z2A0 whole entry, looked up): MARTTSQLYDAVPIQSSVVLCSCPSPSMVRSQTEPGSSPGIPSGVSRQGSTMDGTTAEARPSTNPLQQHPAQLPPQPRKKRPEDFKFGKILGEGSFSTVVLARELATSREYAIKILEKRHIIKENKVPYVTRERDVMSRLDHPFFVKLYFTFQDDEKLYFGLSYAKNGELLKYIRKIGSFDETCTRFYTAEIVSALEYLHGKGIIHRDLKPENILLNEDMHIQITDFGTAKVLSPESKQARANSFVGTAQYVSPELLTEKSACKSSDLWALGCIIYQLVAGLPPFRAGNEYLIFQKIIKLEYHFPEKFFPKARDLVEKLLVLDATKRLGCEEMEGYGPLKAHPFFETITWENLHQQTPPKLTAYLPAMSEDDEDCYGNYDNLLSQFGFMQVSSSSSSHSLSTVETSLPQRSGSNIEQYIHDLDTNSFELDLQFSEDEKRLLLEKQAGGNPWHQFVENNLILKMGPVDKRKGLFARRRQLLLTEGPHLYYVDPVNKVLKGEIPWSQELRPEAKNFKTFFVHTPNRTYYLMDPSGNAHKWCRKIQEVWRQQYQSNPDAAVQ

Turning to `CC1=N[C@@H]2[C@@H](O)[C@H](O)[C@@H](CO)O[C@@H]2S1`, the inhibition entry in [1] and in experiment [7] was “Active” each time. The compound further yielded a Ki in [2] of 20 µM. Moreover, the outcome in experiment [3], in [4], in experiment [8] and in experiment [9] was Active. Besides, in experiment [5], the inhibition stood at 43%. The result in [6] was inactive.

In the case of `CC1=N[C@@H]2[C@@H](O)[C@H](O)[C@@H](CO)O[C@@H]2[Se]1`, the inhibition result in experiment [1] and in experiment [7] was “Active” throughout. Moreover, the inhibitory constant (Ki) is 0.7 µM in [10] and 170 µM in [2]. Moreover, the result in experiment [3], in [4], in experiment [8] and in experiment [9] was Active. Also, the inhibition in experiment [5] worked out at 16.3%. Further, in [6], the result was inactive.
